Assays:
[1] = Oral bioavailability in rat at 3 mg/kg administered as cassette dose measured by UPLC-MS/MS; format: ADME, organism-based; details: in vivo
In short: (§1)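 Ester prodrugs are given to rats by oral gavage, some as a cassette with another ester. F is the percent absolute oral bioavailability of the parent, corrected for the MW difference between prodrug and parent.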

Klebsiella pneumoniae [2] = assay: Antibacterial activity against Klebsiella pneumoniae expressing OXA-48 assessed as concentration required to restore ceftibuten activity incubated for 16 to 20 hrs in presence of 1 ug/ml ceftibuten by broth microdilution method; format: functional; details: time 16-20 hrs
Escherichia coli [3] = assay: Antibacterial activity against Escherichia coli J53 expressing SHV-5/TEM-1/AmpC assessed as concentration required to restore ceftibuten activity incubated for 16 to 20 hrs in presence of 1 ug/ml ceftibuten by broth microdilution method; format: functional; details: time 16-20 hrs
[4] = Inhibition of bacterial beta-lactamase OXA-48 using nitrocefin as substrate preincubated for 15 mins followed by substrate addition and measured after 10 mins by spectrophotometric analysis; parameters: species or system Bacteria
In short: (§2)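 IC50 is the mean of duplicate runs on separate days. A run was repeated automatically if it differed by more than 20% from the previous result.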

Klebsiella pneumoniae [5] = assay: Antibacterial activity against Klebsiella pneumoniae 156309 expressing SHV-11/TEM-1/KPC-2 assessed as concentration required to restore ceftibuten activity incubated for 16 to 20 hrs in presence of 1 ug/ml ceftibuten by broth microdilution method; format: functional; details: time 16-20 hrs
Escherichia coli [6] = assay: Antibacterial activity against Escherichia coli 664507 expressing OXA-48 assessed as concentration required to restore ceftibuten activity incubated for 16 to 20 hrs in presence of 1 ug/ml ceftibuten by broth microdilution method; format: functional; details: time 16-20 hrs
In short: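 Tested against a 25-strain challenge panel of clinical E. coli and K. pneumoniae isolates carrying ESBL (n = 5), KPC (n = 11), class C (n = 4) or OXA-48 (n = 5) β-lactamases. Ceftibuten was held at 1 μg/mL while the BLI concentration varied. The read-out was the BLI concentration that rescued ceftibuten activity.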

[7] = Inhibition of bacterial beta-lactamase KPC-2 using imipenem as substrate preincubated for 15 mins followed by substrate addition and measured after 10 mins by spectrophotometric analysis; parameters: species or system Bacteria; in short: as §2
Klebsiella pneumoniae [8] = assay: Antibacterial activity against Klebsiella pneumoniae expressing SHV-12/TEM-1 assessed as concentration required to restore ceftibuten activity incubated for 16 to 20 hrs in presence of 1 ug/ml ceftibuten by broth microdilution method; format: functional; details: time 16-20 hrs
Escherichia coli [9] = assay: Antibacterial activity against Escherichia coli expressing CTX-M-15/TEM-1 assessed as concentration required to restore ceftibuten activity incubated for 16 to 20 hrs in presence of 1 ug/ml ceftibuten by broth microdilution method; format: functional; details: time 16-20 hrs
[10] = Inhibition of bacterial beta-lactamase AmpC using nitrocefin as substrate preincubated for 15 mins followed by substrate addition and measured after 10 mins by spectrophotometric analysis; parameters: species or system Bacteria; in short: as §2
Escherichia coli [11] = assay: Antibacterial activity against Escherichia coli 786978 expressing KPC assessed as concentration required to restore ceftibuten activity incubated for 16 to 20 hrs in presence of 1 ug/ml ceftibuten by broth microdilution method; format: functional; details: time 16-20 hrs
Klebsiella pneumoniae [12] = assay: Antibacterial activity against Klebsiella pneumoniae 196477 expressing AmpC/CMY-2/TEM-1/CTX-M-15 assessed as concentration required to restore ceftibuten activity incubated for 16 to 20 hrs in presence of 1 ug/ml ceftibuten by broth microdilution method; format: functional; details: time 16-20 hrs
[13] = Inhibition of bacterial beta-lactamase SHV-5 using cefotaxime as substrate preincubated for 15 mins followed by substrate addition and measured after 10 mins by spectrophotometric analysis; parameters: species or system Bacteria; in short: as §2
[14] = Oral bioavailability in rat at 10 mg/kg administered as cassette dose measured by UPLC-MS/MS; format: ADME, organism-based; details: in vivo; in short: as §1
[15] = 10 mg/kg, in the assay text read “measured” for “administered as cassette dose measured”

bioavailability [14] [%]	SMILES	Activity (Klebsiella pneumoniae [2]) [µg/mL]	Activity (Escherichia coli [3]) [µg/mL]	IC50 [4] [nM]	Activity (Klebsiella pneumoniae [5]) [µg/mL]	Activity (Escherichia coli [6]) [µg/mL]	IC50 [7] [nM]	Activity (Klebsiella pneumoniae [8]) [µg/mL]	Activity (Escherichia coli [9]) [µg/mL]	IC50 [10] [nM]	Activity (Escherichia coli [11]) [µg/mL]	Activity (Klebsiella pneumoniae [12]) [µg/mL]	IC50 [13] [nM]	also measured
	CC(C)(C)C(=O)OCOC(=O)c1cccc2c1OB(O)[C@@H](NC(=O)CCNS(C)(=O)=O)C2													bioavailability [1]: < 5%
	C#CCCC(=O)N[C@H]1Cc2cccc(C(=O)O)c2OB1O	4	1	627	2	0.5	31	0.06	0.25	6	1	0.06	17	
	CC(F)(F)CCC(=O)N[C@H]1Cc2cccc(C(=O)O)c2OB1O	4	0.03	2390	4	0.25	41	0.03	0.5	7	1	0.12		
33	CCC(=O)N[C@H]1Cc2cccc(C(=O)OCOC(=O)OC(CC)CC)c2OB1O													
	O=C(CCC(F)(F)F)N[C@H]1Cc2cccc(C(=O)O)c2OB1O	8	0.03	1620	2	0.25	43	0.06	1	9	1	0.5	8	
10	CCC(=O)N[C@H]1Cc2cccc(C(=O)OCOC(C)=O)c2OB1O													
	CCOC(=O)c1cccc2c1OB(O)[C@@H](NC(=O)CCC(N)=O)C2													bioavailability [1]: < 5%
	CC(C)(C)C(=O)OCOC(=O)c1cccc2c1OB(O)[C@@H](NC(=O)CCC(N)=O)C2													bioavailability [1]: < 5%
	CC(C)(C)C(=O)OCOC(=O)c1cccc2c1OB(O)[C@@H](NC(=O)CCC#N)C2													bioavailability [14, 15]: 20%
	CC(=O)CCC(=O)N[C@H]1Cc2cccc(C(=O)OCOC(=O)C(C)(C)C)c2OB1O													bioavailability [14, 15]: 95%
38	CCC(=O)N[C@H]1Cc2cccc(C(=O)OCOC(=O)C(C)C)c2OB1O													
24	CCC(=O)N[C@H]1Cc2cccc(C(=O)OCOC(=O)OC3CCCC3)c2OB1O													
	NC(=O)CCC(=O)N[C@H]1Cc2cccc(C(=O)O)c2OB1O	0.5	2	1790	2	0.06	69	0.12	0.12	6	1	0.016	514	
	CCOC(=O)c1cccc2c1OB(O)[C@@H](NC(=O)CC)C2													bioavailability [1]: < 5%
	CCOC(=O)c1cccc2c1OB(O)[C@@H](NC(=O)CCNS(N)(=O)=O)C2													bioavailability [1]: < 5%
	N#CCCC(=O)N[C@H]1Cc2cccc(C(=O)O)c2OB1O	2	0.03	687	2	0.12	33	0.06	0.12	14	0.5	0.03	12	
28	CCOC(C)(C)C(=O)OCOC(=O)c1cccc2c1OB(O)[C@@H](NC(=O)CC)C2													
	CCCC(=O)N[C@H]1Cc2cccc(C(=O)O)c2OB1O	1	0.016	426	1	0.25	93	0.12	0.12	9	0.5	0.03	36	
	NS(=O)(=O)CCC(=O)N[C@H]1Cc2cccc(C(=O)O)c2OB1O	2	0.12	8550	2	0.12	35	0.06	0.25	3	1	0.03	8	
19	CCC(=O)N[C@H]1Cc2cccc(C(=O)OCOC(=O)C3CCCC3)c2OB1O													
	CS(=O)(=O)NCCC(=O)N[C@H]1Cc2cccc(C(=O)O)c2OB1O	2	0.016	4670	1	0.03	28	0.016	0.12	5	0.5	0.03	12	
	CCCC(=O)N[C@H]1Cc2cccc(C(=O)OCOC(=O)C(C)(C)C)c2OB1O													F ([1]; 3 mg/kg): 31%
23	CCC(=O)N[C@H]1Cc2cccc(C(=O)OCOC(=O)OC(C)C)c2OB1O													

Source: ChEMBL document CHEMBL5034013, “Discovery of VNRX-7145 (VNRX-5236 Etzadroxil): An Orally Bioavailable β-Lactamase Inhibitor for Enterobacterales Expressing Ambler Class A, C, and D Enzymes” (J Med Chem, 2021)
